Measurements reported in ChEMBL document CHEMBL1208671, “Small structural changes of pentacyclic lupane type triterpenoid derivatives lead to significant differences in their anticancer properties” (Eur J Med Chem, 2010).
Calls of active or inactive are those of the source. The rule behind the calls is not given here.

Key:
A549 = test: Cytotoxicity against human A549 cells after 96 hrs by SRB colorimetric assay; assay type: functional, cell-based; details: A549, 96 h
Method in brief: (§1)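 Cells kept as monolayers in RPMI 1640 with 10 % heat-inactivated FBS and 1 % penicillin/streptomycin, 37°C, 5 % CO2, seeded at optimal density. Exponentially growing cells exposed to compound for 96 h, fixed with 10 % TCA, stained with sulforhodamine B for 30 min, washed with 1 % acetic acid, bound dye dissolved in 10 mM Tris base, OD read at 570 nm. IC50 estimated from semi-log dose-response curves versus untreated controls.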

MCF7 = test: Cytotoxicity against human MCF7 cells after 96 hrs by SRB colorimetric assay; assay type: functional, cell-based; details: MCF7, 96 h; method in brief: as §1
A-431 = test: Cytotoxicity against human A431 cells after 96 hrs by SRB colorimetric assay; assay type: functional, cell-based; details: A-431, 96 h; method in brief: as §1
[1] = Cytotoxicity against human 518A2 cells after 96 hrs by SRB colorimetric assay; assay type: functional, cell-based; details: 518A2, 96 h; method in brief: as §1
[2] = Cytotoxicity against human A253 cells after 96 hrs by SRB colorimetric assay; assay type: functional, cell-based; details: A253, 96 h; method in brief: as §1
SW-1736 = test: Cytotoxicity against human SW1736 cells after 96 hrs by SRB colorimetric assay; assay type: functional, cell-based; details: SW-1736, 96 h; method in brief: as §1
A2780 = test: Cytotoxicity against human A2780 cells after 96 hrs by SRB colorimetric assay; assay type: functional, cell-based; details: A2780, 96 h; method in brief: as §1
HT-29 [3] = test: Cytotoxicity against human HT-29 cells after 96 hrs by SRB colorimetric assay; assay type: functional, cell-based; details: HT-29, 96 h; method in brief: as §1
HT-29 [4] = test: Induction of apoptosis in human HT-29 cells at IC90 concentration after 48 hrs using annexin V and propidium iodide staining by FACS analysis relative to control; assay type: functional
HT-29 [5] = test: Induction of apoptosis in human HT-29 cells assessed as DNA fragmentation at IC90 concentration after 24 hrs using ethidium bromide staining by DNA gel electrophoresis; assay type: functional, cell-based
Method in brief: (§2)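 RPMI 1640 cultures (10 % heat-inactivated FBS, 37°C, 5 % CO2) were exposed to the IC90 concentration for 24 h. For trypan blue exclusion, cells excluding the dye were scored as viable or early apoptotic and blue cells as necrotic. DNA was run on agarose gels, where internucleosomal laddering (180 bp multiples) indicates apoptosis and a smear indicates necrosis.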

HT-29 [6] = test: Induction of apoptosis in human HT-29 cells assessed as upregulation of caspase 2 activity at IC90 concentration after 2 hrs; assay type: functional, cell-based
Method in brief: (§3)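 HT-29 monolayers were kept in RPMI 1640 with 10 % heat-inactivated FBS and 1 % penicillin/streptomycin at 37°C in 5 % CO2. Cells were exposed to the test agent, and caspase-2, -3, -8 and -9 activities were measured after 2, 6 and 24 h.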

HT-29 [7] = test: Cell cycle arrest in human HT-29 cells assessed as accumulation at G1 phase at IC90 concentration after 48 hrs using propidium iodide staining by flow cytometry; assay type: functional
Method in brief: (§4)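 Exponentially growing cells were exposed to the IC90 concentration for 24 and 48 h. Cell-cycle phase distribution, including the sub-G1 apoptotic peak, was compared with untreated controls at each time.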

HT-29 [8] = test: Cell cycle arrest in human HT-29 cells assessed as accumulation at subG1 phase at IC90 concentration after 24 hrs using propidium iodide staining by flow cytometry; assay type: functional; method in brief: as §4
HT-29 [9] = test: Cell cycle arrest in human HT-29 cells assessed as accumulation at S phase at IC90 concentration after 24 hrs using propidium iodide staining by flow cytometry; assay type: functional; method in brief: as §4
HT-29 [10] = test: Induction of apoptosis in human HT-29 cells assessed as programmed cell death at IC90 concentration after 24 hrs by trypan blue exclusion test; assay type: functional, cell-based; method in brief: as §2
HT-29 [11] = test: Cell cycle arrest in human HT-29 cells assessed as accumulation at G2/M phase at IC90 concentration after 24 hrs using propidium iodide staining by flow cytometry; assay type: functional; method in brief: as §4
HT-29 [12] = test: Cell cycle arrest in human HT-29 cells assessed as accumulation at G1 phase at IC90 concentration after 24 hrs using propidium iodide staining by flow cytometry; assay type: functional; method in brief: as §4
HT-29 [13] = test: Induction of apoptosis in human HT-29 cells assessed as upregulation of caspase 3 activity at IC90 concentration after 24 hrs; assay type: functional, cell-based; method in brief: as §3
HT-29 [14] = test: Induction of apoptosis in human HT-29 cells assessed as upregulation of caspase 9 activity at IC90 concentration after 24 hrs; assay type: functional, cell-based; method in brief: as §3
HT-29 [15] = test: Induction of apoptosis in human HT-29 cells assessed as upregulation of caspase 9 activity at IC90 concentration after 2 hrs; assay type: functional, cell-based; method in brief: as §3
HT-29 [16] = test: Cell cycle arrest in human HT-29 cells assessed as accumulation at S phase at IC90 concentration after 48 hrs using propidium iodide staining by flow cytometry; assay type: functional; method in brief: as §4
HT-29 [17] = test: Induction of apoptosis in human HT-29 cells assessed as upregulation of caspase 3 activity at IC90 concentration after 2 hrs; assay type: functional, cell-based; method in brief: as §3
HT-29 [18] = test: Induction of apoptosis in human HT-29 cells assessed as upregulation of caspase 8 activity at IC90 concentration after 24 hrs; assay type: functional, cell-based; method in brief: as §3
HT-29 [19] = test: Cell cycle arrest in human HT-29 cells assessed as accumulation at subG1 phase at IC90 concentration after 48 hrs using propidium iodide staining by flow cytometry; assay type: functional; method in brief: as §4
HT-29 [20] = test: Cell cycle arrest in human HT-29 cells assessed as accumulation at G2/M phase at IC90 concentration after 48 hrs using propidium iodide staining by flow cytometry; assay type: functional; method in brief: as §4
HT-29 [21] = test: Induction of apoptosis in human HT-29 cells assessed as upregulation of caspase 2 activity at IC90 concentration after 6 hrs; assay type: functional, cell-based; method in brief: as §3
HT-29 [22] = test: Induction of apoptosis in human HT-29 cells assessed as upregulation of caspase 8 activity at IC90 concentration after 2 hrs; assay type: functional, cell-based; method in brief: as §3
HT-29 [23] = test: Induction of apoptosis in human HT-29 cells assessed as upregulation of caspase 2 activity at IC90 concentration after 24 hrs; assay type: functional, cell-based; method in brief: as §3
HT-29 [24] = test: Induction of apoptosis in human HT-29 cells assessed as upregulation of caspase 3 activity at IC90 concentration after 6 hrs; assay type: functional, cell-based; method in brief: as §3
HT-29 [25] = test: Induction of apoptosis in human HT-29 cells assessed as upregulation of caspase 9 activity at IC90 concentration after 6 hrs; assay type: functional, cell-based; method in brief: as §3
HT-29 [26] = test: Induction of apoptosis in human HT-29 cells assessed as upregulation of caspase 8 activity at IC90 concentration after 6 hrs; assay type: functional, cell-based; method in brief: as §3

Row | Structure (SMILES) | IC50 (A549) | IC50 (MCF7) | IC50 (A-431) | IC50 [1] | IC50 [2] | IC50 (SW-1736) | IC50 (A2780) | IC50 (HT-29 [3]) | Activity (HT-29 [4]) | Activity (HT-29 [5]) | other results
1 | C=C(C)[C@@H]1CC[C@]2(C(=O)NC(CO)(CO)CO)CC[C@]3(C)[C@H](CC[C@@H]4[C@@]5(C)CC[C@H](OC(C)=O)C(C)(C)[C@@H]5CC[C@]43C)[C@@H]12 | 30.5 µM | 29.4 µM | 10.3 µM | 29.6 µM | 29.5 µM | 10.2 µM | 10.1 µM | 10 µM | – | – | –
2 | C=C(C)[C@@H]1CC[C@]2(C(=O)O)CC[C@]3(C)[C@H](CC[C@@H]4[C@@]5(C)CC[C@H](O)C(C)(C)[C@@H]5CC[C@]43C)[C@@H]12 | – | – | – | – | – | – | – | – | Active | Active | –
3 | C=C(C)[C@@H]1CC[C@]2(C(=O)OCC(N)(CO)CO)CC[C@]3(C)[C@H](CC[C@@H]4[C@@]5(C)CC[C@H](O)C(C)(C)[C@@H]5CC[C@]43C)[C@@H]12 | > 100 µM | > 100 µM | 3.61 µM | > 100 µM | > 100 µM | > 100 µM | 3.46 µM | 8.9 µM | – | – | –
4 | C=C(C)[C@@H]1CC[C@]2(C(=O)OCC(CO)CO)CC[C@]3(C)[C@H](CC[C@@H]4[C@@]5(C)CC[C@H](O)C(C)(C)[C@@H]5CC[C@]43C)[C@@H]12 | > 100 µM | > 100 µM | > 100 µM | > 100 µM | > 100 µM | > 100 µM | > 100 µM | > 100 µM | – | – | –
5 | C=C(C)[C@@H]1CC[C@]2(C(=O)NC(CO)(CO)CO)CC[C@]3(C)[C@H](CC[C@@H]4[C@@]5(C)CC[C@H](O)C(C)(C)[C@@H]5CC[C@]43C)[C@@H]12 | > 100 µM | > 100 µM | > 100 µM | > 100 µM | > 100 µM | > 100 µM | > 100 µM | > 100 µM | – | – | –
6 | C=C(C)[C@@H]1CC[C@]2(C(=O)O)CC[C@]3(C)[C@H](CC[C@@H]4[C@@]5(C)CCC(=O)C(C)(C)[C@@H]5CC[C@]43C)[C@@H]12 [BETUNOLIC ACID] | 10.1 µM | 10.4 µM | 3.26 µM | 10.4 µM | 10.1 µM | 3.05 µM | 2.98 µM | 10 µM | – | – | –
7 | C=C(C)[C@@H]1CC[C@]2(C(=O)OCC(N)(CO)CO)CC[C@]3(C)[C@H](CC[C@@H]4[C@@]5(C)CC[C@H](OC(C)=O)C(C)(C)[C@@H]5CC[C@]43C)[C@@H]12 | 3.44 µM | 2.76 µM | 2.54 µM | 2.87 µM | 2.02 µM | 3.73 µM | 3.62 µM | 2.45 µM | 20% | Active | Activity (HT-29 [6]): inactive; Activity (HT-29 [7]): 18.07%; Activity (HT-29 [8]): 25.11%; Activity (HT-29 [9]): 19.83%; Activity (HT-29 [10]): Active; Activity (HT-29 [11]): 16.39%; Activity (HT-29 [12]): 38.41%; Activity (HT-29 [13]): inactive; Activity (HT-29 [14]): inactive; Activity (HT-29 [15]): inactive; Activity (HT-29 [16]): 13.85%; Activity (HT-29 [17]): inactive; Activity (HT-29 [18]): inactive; Activity (HT-29 [19]): 60.66%; Activity (HT-29 [20]): 7.6%; Activity (HT-29 [21]): Active; Activity (HT-29 [22]): inactive; Activity (HT-29 [23]): inactive
8 | C=C(C)[C@@H]1CC[C@]2(C(=O)O)CC[C@]3(C)[C@H](CC[C@@H]4[C@@]5(C)CC[C@H](OC(C)=O)C(C)(C)[C@@H]5CC[C@]43C)[C@@H]12 | 6.73 µM | 11.1 µM | 10.7 µM | 4.65 µM | 11.8 µM | 7.3 µM | 19 µM | 16.1 µM | – | – | –
9 | C=C(C)[C@@H]1CC[C@]2(C(=O)OCC(N)(CO)CO)CC[C@]3(C)[C@H](CC[C@@H]4[C@@]5(C)CCC(=O)C(C)(C)[C@@H]5CC[C@]43C)[C@@H]12 | 10.8 µM | 10.6 µM | 10.1 µM | 10.8 µM | 10.5 µM | 10.1 µM | 10 µM | 9.44 µM | 20% | Active | Activity (HT-29 [6]): Active; Activity (HT-29 [24]): inactive; Activity (HT-29 [7]): inactive; Activity (HT-29 [25]): inactive; Activity (HT-29 [10]): Active; Activity (HT-29 [26]): inactive; Activity (HT-29 [14]): inactive; Activity (HT-29 [16]): inactive; Activity (HT-29 [18]): inactive; Activity (HT-29 [19]): inactive; Activity (HT-29 [20]): inactive; Activity (HT-29 [21]): inactive; Activity (HT-29 [23]): inactive
